Test results: PMC4867259 (Free radical biology & medicine, 2016)
One block for each compound: values may come before it.

What was measured:
human recombinant COX-2 = target: T1, human recombinant COX-2 (Homo sapiens, UniProt P35354); experiment: COX-2 enzyme activity assay; assay type: biochemical
T1 sequence (P35354 18-604): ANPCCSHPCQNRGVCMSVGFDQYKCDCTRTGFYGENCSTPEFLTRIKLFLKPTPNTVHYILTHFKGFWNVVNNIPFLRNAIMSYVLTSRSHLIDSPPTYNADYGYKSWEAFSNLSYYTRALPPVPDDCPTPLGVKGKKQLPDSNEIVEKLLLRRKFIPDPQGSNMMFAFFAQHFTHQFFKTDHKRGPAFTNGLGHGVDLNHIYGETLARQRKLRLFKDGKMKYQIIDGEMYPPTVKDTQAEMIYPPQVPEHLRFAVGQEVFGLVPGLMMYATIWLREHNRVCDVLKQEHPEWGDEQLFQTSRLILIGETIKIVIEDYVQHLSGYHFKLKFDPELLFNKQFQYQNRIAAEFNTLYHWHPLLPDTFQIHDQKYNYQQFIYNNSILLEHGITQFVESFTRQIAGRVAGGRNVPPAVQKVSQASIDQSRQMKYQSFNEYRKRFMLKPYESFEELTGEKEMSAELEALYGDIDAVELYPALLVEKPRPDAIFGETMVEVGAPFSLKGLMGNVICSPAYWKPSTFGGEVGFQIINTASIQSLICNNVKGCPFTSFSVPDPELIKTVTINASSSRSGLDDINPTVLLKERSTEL
Method in brief: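 Test compound was preincubated with enzyme in 0.1 M Tris (pH 8.0) containing 5 mM EDTA, 2 mM phenol and 1 µM hematin. Arachidonic acid (5 µM final) was added for 2 min, and 0.1 M HCl stopped the reaction. Stannous chloride in 0.1 M HCl reduced PGG2/PGH2 to PGF2α, quantified by ELISA. IC50 values are mean ± SEM of four or more independent experiments.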

human recombinant 5-LOX = target: T2, human recombinant 5-LOX (Homo sapiens, UniProt P09917); experiment: 5-LOX activity, ferrous oxidation-xylenol orange; assay type: biochemical
T2 sequence (P09917 1-674): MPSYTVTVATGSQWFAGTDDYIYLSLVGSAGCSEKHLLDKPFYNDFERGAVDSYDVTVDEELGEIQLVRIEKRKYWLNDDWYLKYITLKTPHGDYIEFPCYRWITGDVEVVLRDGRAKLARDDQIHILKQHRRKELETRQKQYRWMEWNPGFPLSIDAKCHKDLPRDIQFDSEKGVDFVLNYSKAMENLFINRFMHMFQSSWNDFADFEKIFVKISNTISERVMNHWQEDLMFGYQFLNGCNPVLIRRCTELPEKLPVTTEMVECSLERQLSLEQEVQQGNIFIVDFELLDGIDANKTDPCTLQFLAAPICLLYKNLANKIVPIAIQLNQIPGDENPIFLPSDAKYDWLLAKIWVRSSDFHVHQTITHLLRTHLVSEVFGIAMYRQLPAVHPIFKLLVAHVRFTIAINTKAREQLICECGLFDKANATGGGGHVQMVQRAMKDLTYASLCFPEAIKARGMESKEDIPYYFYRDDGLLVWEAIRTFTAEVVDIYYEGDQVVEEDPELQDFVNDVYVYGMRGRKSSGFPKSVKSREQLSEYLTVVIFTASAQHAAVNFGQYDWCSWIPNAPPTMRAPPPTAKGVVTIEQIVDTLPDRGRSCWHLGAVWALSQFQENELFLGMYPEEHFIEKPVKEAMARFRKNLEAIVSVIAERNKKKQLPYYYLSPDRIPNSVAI

HCT-116 cells [1] = experiment: Western blotting of LC3-II, caspase-9 and PARP; assay type: cell-based, human; settings: 20 μM for 24 h
Method in brief: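 HCT-116 lysates were prepared in Tris-EDTA with 1% SDS, 2 mM Na3VO4 and protease inhibitors, and protein was quantified by BCA. Equal protein was resolved by SDS-PAGE and probed for LC3, caspase-9, PARP-1 and actin. Caspase-9 activation and PARP cleavage served as apoptosis read-outs and LC3-II as the autophagy read-out. Blots are representative of three or more independent experiments.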

DEGS = target: T3, DEGS (Rattus norvegicus, UniProt Q5XIF5); experiment: DEGS assay with rat liver microsomal fraction; assay type: biochemical; settings: rat liver microsomal fraction as source of DEGS; data not shown
T3 sequence (Q5XIF5 1-323): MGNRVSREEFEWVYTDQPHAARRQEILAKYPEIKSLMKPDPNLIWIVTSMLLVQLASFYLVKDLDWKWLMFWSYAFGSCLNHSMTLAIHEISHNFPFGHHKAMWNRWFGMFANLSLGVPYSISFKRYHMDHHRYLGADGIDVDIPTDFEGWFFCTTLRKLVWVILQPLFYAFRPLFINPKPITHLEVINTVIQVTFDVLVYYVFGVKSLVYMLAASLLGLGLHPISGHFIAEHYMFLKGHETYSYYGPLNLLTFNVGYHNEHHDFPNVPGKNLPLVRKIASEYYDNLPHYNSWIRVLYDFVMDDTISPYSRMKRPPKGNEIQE

HT-29 cells = experiment: MTT cell viability assay, HT-29; assay type: cell-based, human; settings: time- and dose-dependent
Method in brief: (§1)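 Cells were grown with 10% FBS at 37 °C and 5% CO2: HCT-116 in McCoy's 5A, HT-29 in DMEM. Cells were exposed to test compound at indicated concentrations and times, and viability was read by MTT (mitochondrial dehydrogenase activity) relative to DMSO controls. […] Values are mean SD of at least three independent experiments.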

HCT-116 cells [2] = experiment: Sphingolipid levels by LC-MS/MS; assay type: cell-based, human
Method in brief: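 Treated HCT-116 pellets were extracted in methanol/chloroform/water with internal standards (C12:0- and C25:0-ceramide, C17-sphingosine, C17-sphinganine, C12:0-SM), tip-sonicated 20 s, and incubated overnight at 48 °C. An aliquot was taken for total choline phospholipids (enzymatic colorimetric assay). The remainder was hydrolysed with methanolic KOH (37 °C, 2 h) and dried under N2. Positive-mode MRM LC-MS/MS was run, ceramides/sphingoid bases on C18 and SMs on C8; vs DMSO controls, n ≥ 3.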

[3] = system: DEGS-1 protein expression in HCT-116 cells; experiment: Western blotting of DEGS-1 protein expression; assay type: cell-based, human; settings: 10 or 20 μM for 8 or 16 h
Method in brief: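 HCT-116 cells were lysed in Tris-EDTA buffer with 1% SDS, 2 mM Na3VO4 and protease inhibitors. Protein was measured by BCA, and equal amounts were resolved by SDS-PAGE and immunoblotted with anti-DEGS-1 antibody.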

HCT-116 cells [4] = experiment: Annexin V / propidium iodide apoptosis, flow cytometry; assay type: cell-based, human; settings: 20 μM for 24 h, compared with DMSO-treated controls
Method in brief: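 HCT-116 cells were grown in McCoy's 5A with 10% FBS at 37 °C and 5% CO2. After treatment, floating and attached cells were pooled and stained with an annexin V–fluorescein/propidium iodide kit. Flow cytometry read apoptosis from annexin V (Ex 488, Em 518 nm) and necrosis from PI (Ex 488-540, Em 617 nm). Data are representative of three or more independent experiments.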

HCT-116 cells [5] = experiment: MTT cell viability assay, HCT-116; assay type: cell-based, human; settings: time- and dose-dependent
Method in brief: as §1

DEGS1 = target: T4, DEGS1 (Homo sapiens, UniProt O15121); experiment: In vitro DEGS assay with HCT-116 cell homogenates; assay type: biochemical
T4 sequence (O15121 1-323): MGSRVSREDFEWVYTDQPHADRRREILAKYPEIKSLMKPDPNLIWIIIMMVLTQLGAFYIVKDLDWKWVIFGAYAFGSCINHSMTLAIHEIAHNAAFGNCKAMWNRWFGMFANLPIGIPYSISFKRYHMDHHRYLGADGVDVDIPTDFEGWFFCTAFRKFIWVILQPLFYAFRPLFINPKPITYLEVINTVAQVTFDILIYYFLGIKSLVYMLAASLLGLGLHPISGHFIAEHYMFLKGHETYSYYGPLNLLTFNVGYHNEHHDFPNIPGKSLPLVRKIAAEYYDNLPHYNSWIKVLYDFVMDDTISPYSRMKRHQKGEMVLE
Method in brief: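 HCT-116 cells were treated for 1 or 2 h with test compound, reference inhibitor or DMSO. Cells were homogenized in 5 mM Hepes (pH 7.4) with 50 mM sucrose and kept 10 min on ice, and unbroken cells were removed at 250 × g for 5 min at 4 °C. Homogenate was incubated with 2 mM NADH and 10 μM C8:0-dihydroceramide substrate for 1 h at 37 °C. Lipids were extracted and C8:0-Cer and C8:0-SM quantified by LC-MS/MS; n = 3 independent experiments.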

[6] = system: colon tumorigenesis induced by AOM and DSS; experiment: AOM/DSS-induced colon tumorigenesis in mice; assay type: in vivo, male Balb/c mice; settings: 0.022% in diet

Structure (SMILES): Cc1c(O)cc2c(c1C)O[C@](C)(CCC[C@H](C)CCC[C@H](C)CCCC(C)C)CC2 [γT, γ-tocopherol]
IC50 (human recombinant COX-2): > 50 µM
inhibition of COX-2 at 50 μM (human recombinant COX-2): neither γT nor δT at 50 μM inhibited COX-2
IC50 (human recombinant 5-LOX): > 50 µM
inhibition of 5-LOX at 50 μM (human recombinant 5-LOX): neither γT nor δT at 50 μM inhibited COX-2 or 5-LOX

Structure (SMILES): Cc1cc(O)cc2c1O[C@](C)(CCC[C@H](C)CCC[C@H](C)CCCC(C)C)CC2 [δT, δ-tocopherol]
inhibition of COX-2 at 50 μM (human recombinant COX-2): neither γT nor δT at 50 μM inhibited COX-2
inhibition of 5-LOX at 50 μM (human recombinant 5-LOX): neither γT nor δT at 50 μM inhibited COX-2 or 5-LOX

Structure (SMILES): C/C(=C\CC/C(C)=C/CC[C@]1(C)CCc2cc(O)cc(C)c2O1)CC/C=C(\C)C(=O)O [δTE-13’-COOH]
LC3-II, a marker of autophagy (HCT-116 cells [1]): increase of LC3-II
cell viability (HT-29 cells): decreased the viability
apoptosis (annexin V staining) (HCT-116 cells [4]): induced early and late-stage apoptosis
cell viability (HCT-116 cells [5]): decreased the viability
effect on body weight ([6]; compared with the control diet): no effect
effect on food intake ([6]; compared with the control diet): no effect
decrease in number of large tumors (> 2 mm^2) ([6]; compared with controls, p < 0.05): 58%
colon tumors per mouse ([6]; mean ± SEM, n = 15-17, p < 0.01 vs control diet (4.7 ± 0.3)): 3.1 ± 0.3 tumors per mouse

Further lines, with some results ahead:

inhibition of DEGS enzyme activity (DEGS): failed to inhibit the enzyme activity
inhibition of DEGS1 enzyme activity (DEGS1; 20 μM, 1 h pre-incubation of HCT-116 cells): ~ 38%
inhibition of DEGS1 enzyme activity (DEGS1; 20 μM, 2 h pre-incubation of HCT-116 cells): ~ 47%
Structure (SMILES): Cc1cc(O)cc2c1O[C@](C)(CCC[C@H](C)CCC[C@H](C)CCCC(C)C(=O)O)CC2 (some centres unmarked) [δT-13’-COOH]
LC3-II, a marker of autophagy (HCT-116 cells [1]): increase of LC3-II
cell viability (HT-29 cells): decreased the viability
C16:0-Cer (HCT-116 cells [2]; 20 μM, 2 h incubation, compared with solvent controls): significant decrease
sphingomyelin species and total SMs (HCT-116 cells [2]; 10 or 20 μM, 1-16 h): persistent decrease
total dihydroceramides, individual dhCers and dihydrosphingosine (HCT-116 cells [2]; 10 or 20 μM, after 1-2 h treatment, compared with controls): dose-dependently increased
effect on DEGS-1 protein expression [3]: no effect
apoptosis (annexin V staining) (HCT-116 cells [4]): induced early and late-stage apoptosis
cell viability (HCT-116 cells [5]): decreased the viability

inhibition of DEGS1 enzyme activity (DEGS1; 1 μM, 1 or 2 h treatment of HCT-116 cells): ~ 95%
Structure (SMILES): CCCCCCCCCCCCCC1=C([C@@H](O)[C@H](CO)NC(=O)CCCCCCC)C1 [C8-CPPC, C8-cyclopropenylceramide, reference compound]
